Data: ChEMBL document CHEMBL2321659, “Design, synthesis, and biological evaluation of indenoisoquinoline rexinoids with chemopreventive potential” (J Med Chem, 2013)

biological target: T1, Retinoic acid receptor RXR-alpha (Homo sapiens) (UniProt P19793); test: Activation of human RXRalpha activity expressed in COS1 cells assessed as induction ratio at 50 uM after 12 hrs by RXRE-luciferase reporter gene assay relative to untreated control; format: cell-based; conditions: COS-1
T1 sequence (whole entry): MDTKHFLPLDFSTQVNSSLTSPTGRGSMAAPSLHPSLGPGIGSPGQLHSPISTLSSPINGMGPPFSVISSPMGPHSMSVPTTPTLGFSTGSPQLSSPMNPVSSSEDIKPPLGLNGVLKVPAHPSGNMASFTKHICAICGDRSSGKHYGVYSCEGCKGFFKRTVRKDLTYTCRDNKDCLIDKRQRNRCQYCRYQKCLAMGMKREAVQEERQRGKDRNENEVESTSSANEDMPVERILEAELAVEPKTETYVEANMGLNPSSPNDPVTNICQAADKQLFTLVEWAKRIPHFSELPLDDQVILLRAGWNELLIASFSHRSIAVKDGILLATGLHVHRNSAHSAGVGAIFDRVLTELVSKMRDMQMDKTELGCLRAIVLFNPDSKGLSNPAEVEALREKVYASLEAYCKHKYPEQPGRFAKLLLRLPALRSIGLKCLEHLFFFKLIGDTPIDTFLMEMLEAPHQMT
Outline: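 COS-1 cells transiently co-transfected per well with 100 ng RXRE-firefly luciferase reporter, 50 ng human RXRα expression vector and 3 ng Renilla luciferase vector using Lipofectamine 2000 for 24 h, then exposed to compound for a further 12 h. Dual-luciferase read-out. Induction ratio taken at 50 µM test concentration.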

Ratio | SMILES
< 1 | CN(C)CCCn1c2c(c3ccc(C#N)cc3c1=O)C(=O)c1cc3c(cc1-2)OCO3
< 1 | O=CCCn1c2c(c3ccc([N+](=O)[O-])cc3c1=O)C(=O)c1ccccc1-2
< 1 | COC(=O)/C=C/c1ccc2c3c(n(C)c(=O)c2c1)-c1ccccc1C3=O
< 1 | CNCCCn1c2c(c3ccc(N)cc3c1=O)C(O)c1ccccc1-2 (stereo not given)
< 1 | COC(=O)C(=O)Nc1ccc2c3c(n(C)c(=O)c2c1)-c1ccccc1C3=O
< 1 | CC(=O)NCCCn1c2c(c3ccc([N+](=O)[O-])cc3c1=O)C(=O)c1ccccc1-2
< 1 | Cn1c2c(c3ccc(Br)cc3c1=O)C(=O)c1ccccc1-2
< 1 | Cn1c2c(c3ccc(CCCC(=O)O)cc3c1=O)C(=O)c1ccccc1-2
< 1 | NCCCn1c2c(c3ccc(NC(=O)CCCCC(=O)O)cc3c1=O)C(=O)c1ccccc1-2
< 1 | NC(=O)CCn1c2c(c3ccc([N+](=O)[O-])cc3c1=O)C(=O)c1ccccc1-2
< 1 | CCCCn1c2c(c3ccccc3c1=O)C(=O)c1ccccc1-2
< 1 | O=C1c2ccccc2-c2c1c1ccc([N+](=O)[O-])cc1c(=O)n2CCCO
< 1 | COC(=O)Cc1ccc2c3c(n(C)c(=O)c2c1)-c1ccccc1C3=O
< 1 | NCCCn1c2c(c3ccc(NC(=O)C(=O)O)cc3c1=O)C(=O)c1ccccc1-2
< 1 | CN(C)c1ccc2c3c(n(CCCNC(=O)OC(C)(C)C)c(=O)c2c1)-c1ccccc1C3=O
< 1 | CCOC(=O)CNc1ccc2c3c(n(C)c(=O)c2c1)-c1ccccc1C3=O
< 1 | CNc1ccc2c3c(n(CCCN)c(=O)c2c1)-c1ccccc1C3O (stereo not given)
< 1 | COc1ccc2c(c1)C(=O)c1c-2n(CCCN)c(=O)c2cc(OC)c(OC)cc12
< 1 | Cn1c2c(c3ccc(/C=C/C(=O)O)cc3c1=O)C(=O)c1ccccc1-2
< 1 | Cn1c2c(c3ccc(Cl)cc3c1=O)C(=O)c1ccccc1-2
< 1 | COC(=O)CCCC(=O)Nc1ccc2c3c(n(C)c(=O)c2c1)-c1ccccc1C3=O
< 1 | O=C1c2ccccc2-c2c1c1ccc([N+](=O)[O-])cc1c(=O)n2CCCCl
< 1 | CNc1ccc2c3c(n(CCCNC(=O)OC(C)(C)C)c(=O)c2c1)-c1ccccc1C3O (stereo not given)
< 1 | O=C1c2ccccc2-c2c1c1ccc([N+](=O)[O-])cc1c(=O)n2CCCBr
< 1 | COC(=O)CCn1c2c(c3ccc(Br)cc3c1=O)C(=O)c1ccccc1-2

Ratio | SMILES
< 1 | Cn1c2c(c3ccc(C=O)cc3c1=O)C(=O)c1ccccc1-2
< 1 | CC(=O)Nc1ccc2c3c(n(CCCCl)c(=O)c2c1)-c1ccccc1C3=O
< 1 | Cn1c2c(c3ccc(NCC(=O)O)cc3c1=O)C(=O)c1ccccc1-2
< 1 | Cn1c2c(c3ccc(CC(=O)O)cc3c1=O)C(=O)c1ccccc1-2
< 1 | Cn1c2c(c3ccc(NC(=O)CC(=O)O)cc3c1=O)C(=O)c1ccccc1-2
< 1 | O=C(O)CCn1c2c(c3ccc([N+](=O)[O-])cc3c1=O)C(=O)c1ccccc1-2
< 1 | [N-]=[N+]=NCCCn1c2c(c3ccc([N+](=O)[O-])cc3c1=O)C(=O)c1ccccc1-2
< 1 | COCCCn1c2c(c3ccc([N+](=O)[O-])cc3c1=O)C(=O)c1ccccc1-2
< 1 | Cn1c2c(c3ccccc3c1=O)C(=O)c1ccccc1-2
< 1 | COC(=O)CCCc1ccc2c3c(n(C)c(=O)c2c1)-c1ccccc1C3=O
< 1 | O=C1c2ccccc2-c2c1c1ccc([N+](=O)[O-])cc1c(=O)n2CCCCO
< 1 | NCCCn1c2c(c3ccc(NC(=O)CC(=O)O)cc3c1=O)C(=O)c1ccccc1-2
< 1 | N#Cc1ccc2c3c(n(CCCN4CCOCC4)c(=O)c2c1)-c1ccccc1C3=O
< 1 | NC(=O)CCn1c2c(c3ccccc3c1=O)C(=O)c1ccccc1-2
< 1 | Nc1ccc2c3c(n(CCCO)c(=O)c2c1)-c1ccccc1C3O (stereo not given)
< 1 | COC(=O)CCCC(=O)Nc1ccc2c3c(n(CCCN)c(=O)c2c1)-c1ccccc1C3=O
< 1 | Nc1ccc2c3c(n(CCCCl)c(=O)c2c1)-c1ccccc1C3=O
< 1 | CC(C)(C)OC(=O)NCCCn1c2c(c3ccc(N)cc3c1=O)C(=O)c1ccccc1-2
< 1 | COC(=O)c1ccc2c3c(n(CCCn4ccnc4)c(=O)c2c1)-c1ccccc1C3=O
< 1 | COC(=O)CCC(=O)Nc1ccc2c3c(n(C)c(=O)c2c1)-c1ccccc1C3=O
< 1 | Cn1c2c(c3ccc(NC(=O)C(=O)O)cc3c1=O)C(=O)c1ccccc1-2
< 1 | COC(CCn1c2c(c3ccc([N+](=O)[O-])cc3c1=O)C(=O)c1ccccc1-2)OC
< 1 | COC(=O)CC(=O)Nc1ccc2c3c(n(C)c(=O)c2c1)-c1ccccc1C3=O
< 1 | O=C(O)CCn1c2c(c3ccccc3c1=O)C(=O)c1ccccc1-2
< 1 | Cn1c2c(c3ccc([N+](=O)[O-])cc3c1=O)C(=O)c1ccccc1-2

Ratio | SMILES
< 1 | [N-]=[N+]=NCCn1c2c(c3ccc([N+](=O)[O-])cc3c1=O)C(=O)c1ccccc1-2
< 1 | N#Cc1ccc2c3c(n(CCCn4ccnc4)c(=O)c2c1)-c1ccccc1C3=O
< 1 | Cn1c2c(c3ccc(/C=C/C#N)cc3c1=O)C(=O)c1ccccc1-2
< 1 | NCCCn1c2c(c3ccc(NC(=O)CCCC(=O)O)cc3c1=O)C(=O)c1ccccc1-2
< 1 | COC(=O)c1ccc2c3c(n(C)c(=O)c2c1)-c1ccccc1C3=O
< 1 | Cn1c2c(c3ccc(C#N)cc3c1=O)C(=O)c1ccccc1-2
< 1 | CCOC(CCn1c2c(c3ccc([N+](=O)[O-])cc3c1=O)C(=O)c1ccccc1-2)OCC
< 1 | COC(=O)c1ccc2c3c(n(CCCN4CCOCC4)c(=O)c2c1)-c1ccccc1C3=O
< 1 | COC(=O)C(=O)Nc1ccc2c3c(n(CCCN)c(=O)c2c1)-c1ccccc1C3=O
< 1 | COC(=O)CCCCC(=O)Nc1ccc2c3c(n(C)c(=O)c2c1)-c1ccccc1C3=O
< 1 | COc1ccc2c(c1)C(=O)c1c-2n(CCCN)c(=O)c2cc(N(C)C)ccc12
< 1 | NCCCn1c2c(c3ccc(N)cc3c1=O)C(O)c1ccccc1-2 (stereo not given)
< 1 | COC(=O)CCCCC(=O)Nc1ccc2c3c(n(CCCN)c(=O)c2c1)-c1ccccc1C3=O
< 1 | NCCCn1c2c(c3ccc(NC(=O)CCC(=O)O)cc3c1=O)C(=O)c1ccccc1-2
< 1 | Nc1ccc2c3c(n(CCCO)c(=O)c2c1)-c1ccccc1C3=O
< 1 | Cc1ccc2c3c(n(C)c(=O)c2c1)-c1ccccc1C3=O
< 1 | COC(=O)CCC(=O)Nc1ccc2c3c(n(CCCN)c(=O)c2c1)-c1ccccc1C3=O
< 1 | O=C1c2ccccc2-c2c1c1ccc(Br)cc1c(=O)n2CCCn1ccnc1
< 1 | O=C1c2ccccc2-c2c1c1ccc(Br)cc1c(=O)n2CCCO
< 1 | O=C1c2ccccc2-c2c1c1ccccc1c(=O)n2CCCO
< 1 | Cn1c2c(c3ccc(C(=O)O)cc3c1=O)C(=O)c1ccccc1-2
< 1 | Cn1c2c(c3ccc(C(N)=O)cc3c1=O)C(=O)c1ccccc1-2
< 1 | COC(=O)C#Cc1ccc2c3c(n(C)c(=O)c2c1)-c1ccccc1C3=O
< 1 | CNc1ccc2c3c(n(CCCNC(=O)OC(C)(C)C)c(=O)c2c1)-c1ccccc1C3=O
< 1 | CC(C)(C)OC(=O)NCCCn1c2c(c3ccc([N+](=O)[O-])cc3c1=O)C(=O)c1ccccc1-2
